The test system of test [1] is Duck hepatitis B virus. Description: Antiviral activity against duck HBV in primary duck hepatocytes at 10 ug/mL. It counts as functional. Particulars: Hepatocyte. The method in brief:
(§1)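 Primary hepatocyte cultures from congenitally DHBV-infected ducks were exposed to compounds. Intracellular viral DNA was measured by dot blot hybridization. EC50 is the µM concentration that cuts viral DNA to 50% of untreated infected controls. The single-point value is % inhibition of viral DNA at 10 µg/mL against untreated infected controls.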

In test [2] the test system is Hepatitis B virus. Description: Antiviral activity against wild type HBV in human hepatoma 2.2.15 cells. It counts as functional, organism-based. The following applies: HepG2 2.2.15. The gist of the method: (§2)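 HBV-transfected human 2.2.15 cells were treated with compounds. Intracellular HBV DNA was quantified by dot blot hybridization. EC50 is the µM concentration that reduces viral DNA to 50% of untreated infected controls. The fixed-dose value is % inhibition at 10 µg/mL against untreated infected controls. Lamivudine and abacavir served as references.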

The test system of the next test is Vero. Description: Cytotoxicity against Vero cell line. The class given is functional. The following applies: Chlorocebus sabaeus. The gist of the method:
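Vero cell viability was measured by MTT after 3 days of compound exposure. CC50 is the concentration giving 50% loss of viability versus untreated control. ">" marks values where 50% was not reached at the highest concentration tested.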

The test system of test [3] is Duck hepatitis B virus. Description: Antiviral activity against duck HBV in primary duck hepatocytes. The class given is functional, organism-based. Particulars: Hepatocyte. The method in brief: as §1
Test [4] relates to Hepatitis B virus. Kind of test: Antiviral activity against wild type HBV in human hepatoma 2.2.15 cells at 10 ug/mL. The following applies: HepG2 2.2.15. The class given is functional. The gist of the method:
as §2

The test system of a further test is HepG2. Description: Cytotoxicity against human HepG2 cell line. It counts as functional. The method in brief: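 HepG2 cells were exposed to compounds for 3 days and viability was measured. CC50 is the concentration lowering viability by 50% versus untreated control. ">" means 50% was not reached at the highest concentration tested.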
A further test relates to Hepatitis C virus. Kind of test: Antiviral activity against hepatitis C virus. It counts as functional, organism-based, Hepacivirus hominis.
Test [5] relates to Hepatitis B virus. Kind of test: Antiviral activity against HBV M204I mutant transfected in B1 cell line at 10 ug/mL. The class given is functional. The gist of the method: (§3)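 Mutant-HBV-transfected HepG2 lines: B1 carries M204I, D88 carries L180M/M204V. Cells are exposed to compound at 10 µg/mL. Intracellular viral DNA is quantified by dot blot hybridization. Results are given as percent inhibition of viral DNA relative to untreated infected controls.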

Test [6] concerns Hepatitis B virus. Description: Antiviral activity against HBV M204I mutant transfected in B1 cell line. It counts as functional, organism-based. The gist of the method: (§4)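 HepG2 human hepatoma cells stably transfected with mutant HBV genome: B1 line carries M204I, D88 line carries L180M/M204V. Culture, compound treatment and read-out are as for 2.2.15 cells. Intracellular viral DNA is measured by dot blot hybridization. EC50 is the concentration (µM) that reduces viral DNA to 50% of untreated infected controls.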

For test [7], the system named is Hepatitis B virus. Kind of test: Antiviral activity against HBV L180M/M204V mutant transfected in D88 cell line at 10 ug/mL. The class given is functional. The gist of the method: as §3
Test [8] has as its system Hepatitis B virus. Description: Antiviral activity against HBV L180M/M204V mutant transfected in D88 cell line. It counts as functional, organism-based. The gist of the method: as §4

pEC50: −log10 of the molar value. Where only a bound is given, the exact number is not on record here.

Among the data in ChEMBL document CHEMBL1148649, “Effect of various pyrimidines possessing the 1-[(2-hydroxy-1-(hydroxymethyl)ethoxy)methyl] moiety, able to mimic natural 2'-deoxyribose, on wild-type and mutant hepatitis B virus replication” (J Med Chem, 2006) are inhibition, EC50 and CC50 values, retold here.

As for `O=c1[nH]c(=O)n(COC(CO)CO)cc1[N+](=O)[O-]`, the inhibition at 10 µg/mL with Duck hepatitis B virus [1] stood at 45%; with Hepatitis B virus [4], 40%. Also, the pEC50 in the test with Hepatitis B virus [2] and in the test on Duck hepatitis B virus [3] was less than 4.42 in each case. Besides, the CC50 in the test with Vero and with HepG2 was more than 383 µM each time.

On to `Nc1nc(=O)n(COC(CO)CO)cc1F`, for which the inhibition at 10 µg/mL in the test with Duck hepatitis B virus [1] was 20%; in the test with Hepatitis B virus [4], 0%. Also, the CC50 with Vero and in the test on HepG2 was more than 429 µM in each case. In addition, the pEC50 with Duck hepatitis B virus [3] was less than 4.37; in the test with Hepatitis C virus it was 3.88.

Regarding `O=c1[nH]c(=O)n(COC(CO)CO)cc1/C=C/Br`, the inhibition at 10 µg/mL with Duck hepatitis B virus [1] came out at 75%; in the test on Hepatitis B virus [4] it was 53%. The negative-log EC50 (pEC50) with Hepatitis B virus [2] is 4.52; in the test with Duck hepatitis B virus [3], 5.52. The CC50 in the test on Vero and in the test with HepG2 was more than 311 µM in each case.

Consider `Nc1ccn([C@@H]2CS[C@H](CO)O2)c(=O)n1` [LAMIVUDINE], for which the inhibition at 10 µg/mL is 96% in the test on Duck hepatitis B virus [1], 45% with Hepatitis B virus [5], 88% in the test with Hepatitis B virus [4] and 30% with Hepatitis B virus [7]. In the test on Hepatitis B virus [6], this compound showed a negative-log EC50 (pEC50) of less than 4.36.

`Nc1cn(COC(CO)CO)c(=O)[nH]c1=O`: the inhibition at 10 µg/mL in the test on Duck hepatitis B virus [1] came to 37%; with Hepatitis B virus [4] it was 30%. The pEC50 in the test on Hepatitis B virus [2] and in the test with Duck hepatitis B virus [3] was less than 4.36 throughout. In addition, the CC50 in the test on Vero and in the test on HepG2 was more than 432 µM each time.

`Cc1nn(COC(CO)CO)c(=O)[nH]c1=O`: the inhibition at 10 µg/mL worked out at 45% with Duck hepatitis B virus [1] and 37% with Hepatitis B virus [4]. The pEC50 in the test with Hepatitis B virus [2] and in the test with Duck hepatitis B virus [3] was less than 4.36 throughout. In addition, the CC50 with Vero and in the test on HepG2 was more than 432 µM in each case.

In the case of `O=c1[nH]c(=O)n(COC(CO)CO)cc1CO`, the inhibition at 10 µg/mL in the test with Duck hepatitis B virus [1] and with Hepatitis B virus [4] was 0% throughout. Also, the CC50 in the test on Vero and in the test on HepG2 was more than 406 µM throughout.

`Cc1cc(=O)[nH]c(=O)n1COC(CO)CO`: the inhibition at 10 µg/mL stood at 27% with Duck hepatitis B virus [1] and 0% with Hepatitis B virus [4]. For the same compound, the CC50 in the test with Vero and with HepG2 was more than 434 µM each time. This compound also showed a negative-log EC50 (pEC50) in the test with Duck hepatitis B virus [3] of less than 4.36.

For `Cc1cn(COC(CO)CO)c(=O)[nH]c1=O`, the inhibition at 10 µg/mL is 45% with Duck hepatitis B virus [1] and 37% with Hepatitis B virus [4]. Further, the pEC50 in the test on Hepatitis B virus [2] and with Duck hepatitis B virus [3] was less than 4.36 in each case. In addition, the cytotoxic concentration (CC50) in the test on Vero and in the test with HepG2 was more than 434 µM each time.

With `O=c1[nH]c(=O)n(COC(CO)CO)cc1CCO`, the inhibition at 10 µg/mL was determined as 25% with Duck hepatitis B virus [1] and 28% in the test with Hepatitis B virus [4]. For the same compound, the negative-log EC50 (pEC50) with Hepatitis B virus [2] and in the test on Duck hepatitis B virus [3] was less than 4.42 throughout. The cytotoxic concentration (CC50) with Vero and with HepG2 was more than 384 µM throughout.

Consider `O=c1[nH]c(=O)n(COC(CO)CO)cc1Cl`, for which the inhibition at 10 µg/mL was found to be 69% in the test with Duck hepatitis B virus [1], 56% with Hepatitis B virus [5], 60% with Hepatitis B virus [4] and 40% with Hepatitis B virus [7]. Also, the pEC50 with Hepatitis B virus [2] is 4.70; with Duck hepatitis B virus [3], 5.40; with Hepatitis B virus [8], less than 4.40; in the test with Hepatitis B virus [6] it was 4.70. The CC50 in the test with Vero and in the test with HepG2 was more than 400 µM throughout.

Turning to `O=c1[nH]c(=O)n(COC(CO)CO)cc1Br`, the inhibition at 10 µg/mL in the test on Duck hepatitis B virus [1] is 48%; with Hepatitis B virus [4], 40%. Also, the pEC50 with Hepatitis B virus [2] and in the test with Duck hepatitis B virus [3] was less than 4.47 each time. The CC50 in the test on Vero and with HepG2 was more than 338 µM throughout.

On to `O=c1cnn(COC(CO)CO)c(=O)[nH]1`, for which the inhibition at 10 µg/mL in the test on Duck hepatitis B virus [1] turned out to be 41%; with Hepatitis B virus [4], 32%. The pEC50 in the test on Hepatitis B virus [2] and in the test on Duck hepatitis B virus [3] was less than 4.34 throughout. The 50% cytotoxic concentration (CC50) in the test on Vero and in the test on HepG2 was more than 460 µM in each case.

In the case of `Nc1nc(NC2CC2)c2ncn([C@H]3C=C[C@@H](CO)C3)c2n1` [ABACAVIR], the inhibition at 10 µg/mL in the test with Hepatitis B virus [5] came to 80%; with Hepatitis B virus [7], 72%.

`Cc1c(Br)c(=O)[nH]c(=O)n1COC(CO)CO`: the inhibition at 10 µg/mL in the test on Duck hepatitis B virus [1] is 73%; in the test on Hepatitis B virus [5], 51%; with Hepatitis B virus [4], 55%; with Hepatitis B virus [7] it was 30%. For the same compound, the negative logarithm of the EC50 (pEC50) was 4.49 in the test with Hepatitis B virus [2], 4.79 with Duck hepatitis B virus [3], less than 4.49 with Hepatitis B virus [8] and 4.49 in the test on Hepatitis B virus [6]. The CC50 in the test on Vero and with HepG2 was more than 324 µM each time.

Turning to `CCc1cn(COC(CO)CO)c(=O)[nH]c1=O`, the inhibition at 10 µg/mL in the test with Duck hepatitis B virus [1] came to 35%; with Hepatitis B virus [4], 30%. Besides, the negative logarithm of the EC50 (pEC50) with Hepatitis B virus [2] and in the test with Duck hepatitis B virus [3] was less than 4.39 each time. Besides, the 50% cytotoxic concentration (CC50) in the test with Vero and with HepG2 was more than 410 µM throughout.

`Nc1ccn(COC(CO)CO)c(=O)n1`: the inhibition at 10 µg/mL with Duck hepatitis B virus [1] and in the test on Hepatitis B virus [4] was 0% in each case. Also, the CC50 in the test with Vero and in the test with HepG2 was more than 465 µM throughout.

On to `Cc1c(I)c(=O)[nH]c(=O)n1COC(CO)CO` [IODMETACYCLUR], for which the inhibition at 10 µg/mL with Duck hepatitis B virus [1] is 44%; in the test with Hepatitis B virus [4] it was 38%. Besides, the pEC50 with Hepatitis B virus [2] and with Duck hepatitis B virus [3] was less than 4.55 throughout. The CC50 in the test on Vero and in the test on HepG2 was more than 280 µM each time.

As for `O=c1[nH]c(=O)n(COC(CO)CO)cc1F`, the inhibition at 10 µg/mL in the test on Duck hepatitis B virus [1] was 24%; in the test with Hepatitis B virus [4], 26%. The negative-log EC50 (pEC50) in the test with Hepatitis B virus [2] and in the test with Duck hepatitis B virus [3] was less than 4.37 each time. The CC50 in the test on Vero and in the test on HepG2 was more than 427 µM in each case.

`O=c1ccn(COC(CO)CO)c(=O)[nH]1`: the inhibition at 10 µg/mL with Duck hepatitis B virus [1] and in the test on Hepatitis B virus [4] was 0% in each case. The CC50 in the test on Vero and with HepG2 was more than 462 µM each time.

On to `Cc1nn(COC(CO)CO)c(=S)[nH]c1=O`, for which the inhibition at 10 µg/mL in the test with Duck hepatitis B virus [1] was determined as 25%; with Hepatitis B virus [4], 0%. Also, the cytotoxic concentration (CC50) with Vero and in the test with HepG2 was more than 404 µM in each case. The compound also had a negative logarithm of the EC50 (pEC50) in the test with Duck hepatitis B virus [3] of less than 4.39.

For `COc1nc(=O)n(COC(CO)CO)cc1Br`, the inhibition at 10 µg/mL is 45% with Duck hepatitis B virus [1] and 35% with Hepatitis B virus [4]. The negative logarithm of the EC50 (pEC50) in the test with Hepatitis B virus [2] and in the test with Duck hepatitis B virus [3] was less than 4.49 in each case. The cytotoxic concentration (CC50) with Vero and in the test with HepG2 was more than 323 µM each time.
